Screening results deposited in PubChem by Broad Institute.
An excerpt weighted towards active compounds, which were near 4.4% of everything screened.
Calb FLC = affects C. albicans growth with fluconazole. C. albicans CaCi-2 (fluconazole-resistant clinical isolate) + fluconazole, Alamar Blue growth, 48 h. growth inhibition, % (test concentration not listed). 0.57% of 300,000 active. AID 1979;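 active means growth inhibition above about 58% in most replicates, limit read from the data, passing the limit was not always enough; inconclusive means exactly half the replicates above a set limit; inactive means most replicates below a set limit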;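 further: all wells also contain fluconazole at 8 µg/ml as a sub-toxic cotreatment; 0% = median of DMSO wells and 100% = median of geldanamycin control wells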
HIF activator = HIF pathway transcriptional activation | 0.32% of 300,000 active | activation, % at 7.5 µM (by protocol) | U2OS HRE-luciferase reporter, luminescence; normalized: DMSO 0%, desferrioxamine 100%;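 active means mean activation of at least 10% of the iron chelator positive control signal, with at least half of replicates also reaching 10%; inconclusive means mean and replicate majority disagree about reaching 10%; inactive means mean and most replicates under 10%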
HSF1 inhib = HSF1 inhibition. AID 2098. 0.77% of 300,000 active. activity change, negative = inhibition, % at 7.5 µM (by protocol). NIH3T3-HGL HSE-luciferase, MG132-induced, luminescence 8 h; hits give low values;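 active means more than half of replicate wells show activity change below -50%, luminescence cut by over half; inconclusive means some wells, but at most half, below -50%; inactive means no replicate well below -50%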;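 further: luciferase reports HSF-1 transcriptional activity via heat shock element; 0% = median of DMSO wells and -100% = zero luminescence signal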
HSF1 activator = increases HSF-1 driven luciferase reporter signal; NIH3T3-HGL HSF-1 luciferase reporter, MG132, 8 h; 100% = twice DMSO control signal; activation, % at 9 µM; 1.7% of 300,000 active; AID 504408;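 active means mean replicate activation of at least 50% with a set share of replicates each reaching 50%; inconclusive means only one of those two conditions met; inactive means mean below 50% and too few replicates reaching it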;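 further: 0% = median of the neutral control wells and 100% = twice that signal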
T cruzi inh = blocks replication of Trypanosoma cruzi | T. cruzi beta-gal in NIH3T3, luminescence, 90 h | inhibition, % (concentration not given with the values) | 1.4% of 300,000 active | AID 1885;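 active means mean inhibition across valid replicates above about 55%, limit read from the data; inconclusive means mean below that limit but half or more replicates reach it; inactive means mean below it, under half of replicates reach it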;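 further: signal also drops with host cell toxicity which is not excluded here; 0% = plate median of DMSO wells and 100% = zero luminescence signal; higher percent means less beta-gal luminescence so fewer parasites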
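System: Mouse NIH/3T3 fibroblasts infected with β-gal-expressing T. cruzi Tulahuen C4 | Quantity: NIH/3T3 cells, 5,000 per well | Reagent: 5000 reporter trypomastigotes per well | Dosing: Compound pinned at 50 nL/well, DMSO | Schedule: 3 h host attachment, then at least 90 h co-culture | Detection: GalScreen luminescence, 60 min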
* = called active by the depositor; ? = inconclusive; . = not tested or not shown.

SMILES	Calb FLC	HIF activator	HSF1 inhib	HSF1 activator	T cruzi inh
CCN(Cc1ccncc1)C(=O)c1cc(Br)cc(Br)c1O	-32	0	11	51*	-16
Cc1ccc(-n2sc3ccccc3c2=O)cc1S(=O)(=O)N1CCCCC1	-7	.	1	10	78*
CCCSc1cc(N)cc([N+](=O)[O-])c1	97*	0	-2	-5	-4
CCOC(=O)c1sc2nc(C)c([N+](=O)[O-])c(COC)c2c1N	-1	0	0	0	7
CCNC(=S)NNC(=O)c1nn(C)c(C)c1Cl	119*	1	1	12	-2
CCOC(=O)c1cnc2c(C)c(C)ccc2c1Nc1ccc(S(=O)(=O)Nc2ncccn2)cc1	58	1	-7	-17	-3
CC1=Nc2ccc(Br)cc2C(c2ccccc2)N1CC(=O)NN (stereo unspecified)	8	0	3	17	-1
COc1ccc(Nc2nnc(SCC(=O)N3CC(=O)Nc4ccccc43)s2)cc1	-21	0	6	20	0
CCN(CC)C(=O)COc1coc(CN2CCN(c3ccc(F)cc3)CC2)cc1=O	8	1	-62*	-69	1
CC(C)CCNC(=O)CN(C(=O)CCC(=O)Nc1nccs1)c1ccc2c(c1)OCCO2	-1	-1	-62*	-63	4
O=C(COC(=O)c1ccc(Cl)c(S(=O)(=O)NCc2ccccc2)c1)NCC1CCCO1 (stereo unspecified)	-1	-2	-5	-13	4
CCOC(=O)N1CCN(S(=O)(=O)c2ccc(C(=O)N(CCN(C)C)c3nc4ccc(Cl)cc4s3)cc2)CC1	-32	2	2	1	76*
Cc1ccc(C(=O)NC(=S)N(C)C2CCCCC2)cc1Br	2	1	-6	-10	60*
CCCCN(C)S(=O)(=O)c1ccc(C(=O)Nc2nnc(C3=COCCO3)o2)cc1	28	0	-6	-2	-19
COc1ccc(Cl)cc1NC(=S)NCCC(c1ccccc1)c1ccccc1	?	0	3	9	56*
CCN(CC)Cc1ccc(NC(=O)c2sc3cc(Cl)ccc3c2Cl)cc1	103*	0	3	-4	36
O=C(Nc1ccc(F)cc1)Nc1csc2ccccc12	8	3	41	61*	32
CCCNC(=O)c1cccc(COCC(F)(F)F)c1	-5	1	-63*	-69	-3
C[C@H](NC(=O)[C@H](Cc1ccccc1)n1c(=O)[nH]c2ccccc2c1=O)C(=O)N1CCC(C(=O)O)CC1	-1	0	1	-4	-5
Cc1cc(NCCN2CCOCC2)n2nc(C)c(-c3ccccc3)c2n1	1	0	-5	-11	22
Cc1cc(C)c2c(N)c(C(=O)Nc3ccccc3Br)sc2n1	10	-18	7	31	48
O=C(COc1ccccc1)NNC(=S)NC(=O)c1ccc(Cl)cc1Cl	105*	0	6	3	-7
O=C(NCCc1cccc(C(F)(F)F)c1)C1CCC(=O)N(Cc2ccc(Cl)cc2)C1 (stereo unspecified)	1	0	13	36	6
CCOC(=O)Cc1csc(NS(=O)(=O)c2ccc(NC(C)=O)cc2)n1	1	-1	-3	-10	-3
Oc1ccc2ccccc2c1/C=N/Nc1nnc(-c2ncc[nH]2)c2ccccc12	108*	82*	-10	-9	58*
SMILES	Calb FLC	HIF activator	HSF1 inhib	HSF1 activator	T cruzi inh
C/C(=N/NC(=O)c1ccc(C)s1)c1ccncc1	-11	0	3	5	-17
CC(=O)c1cccc(NC(=O)CN(C)S(=O)(=O)c2cccc3nsnc23)c1	0	14*	-1	6	-14
CO/N=C/C(=N\Nc1cc(OC)cc(OC)c1)C(=O)c1ccccc1	-8	0	1	-10	53
COc1ccc2c(c1)-c1nc(NC(=O)c3ccco3)sc1CC2	-70	9.9*	18	9	3
Cc1nnnn1/C(=C\c1ccccc1)C(=O)OCC(=O)NC(C)(C)C	-14	-2	27	15	0
Cc1cc(Cl)ccc1NC(=S)Nc1ccccn1	-47	2	27	55*	-27
CC[N+]1=C(C)C(C)(C)c2cc(C)ccc21	-2	3	-4	-13	57*
CCN(CC)S(=O)(=O)c1ccc2[nH]c(=O)cc(C(=O)NCc3ccccc3)c2c1	4	-1	4	0	-6
Cc1cc(Cl)c(OCCCN(C)C)c(Br)c1	2	0	10	28	52
Cc1cccc(/C=N/Nc2cc(N3CCOCC3)nc(N3CCOCC3)n2)c1	-12	-1	-4	7	69*
O=C(CSc1nnc(Nc2ccccc2)s1)Nc1cccc(S(=O)(=O)N2CCCCC2)c1	17	0	11	7	-21
O=C(/C=C/NNC(=O)c1ccc(Cl)cc1)c1ccccc1	-19	1	23	37	-3
CCOC(=O)N1CCN(S(=O)(=O)c2ccc(F)c(C(=O)Nc3ccc(C)c(Cl)c3)c2)CC1	18	.	12	45	16
COc1cc(/C=C2\C=CC(=O)O2)cc(OC)c1	8	-1	4	1	-10
C/C(CC(=O)Nc1cccc2c1CCCC2)=N\NC(=O)c1ccccc1N	6	4	29	57*	-4
C/C(N)=C(/C#N)C(=O)CSc1nc(-c2ccccc2)c(-c2ccccc2)o1	5	0	-2	5	59*
COc1ccc(Oc2cnn(-c3ccccc3)c(=O)c2Br)cc1	2	1	-1	19	-10
CC(C)(C)c1nc(SCC(=O)Nc2nc3c(s2)CCCC3)c2ccccc2n1	-7	.	4	3	59*
COc1ccccc1CN1[C@@H](CC(C)=O)c2cc(C(F)(F)F)ccc2S1(=O)=O	14	0	-5	-9	10
Cc1ccc(C)c(C(=O)CSc2nc(N)cc(=O)[nH]2)c1	-6	-1	-55*	-51	-4
CC1CCCN(C(=O)CN(C)S(=O)(=O)c2ccc3c(c2)c(=O)n(C)c(=O)n3C)C1 (stereo unspecified)	-6	1	0	-19	-1
CC(=O)N1CCC(CCCC2CCN(C(C)=O)CC2)CC1	-6	-1	7	5	2
Nc1nc(F)nc2c1ncn2[C@@H]1O[C@H](CO)[C@@H](O)[C@H]1O	.	-3	-56*	-62	44
C[n+]1c2n(c3ccccc31)N=C(c1cc(C(C)(C)C)c(O)c(C(C)(C)C)c1)CS2	9	0	13	25	61*
CCCCn1c2nc3ccccc3nc2c2c(=O)n(CCC(C)C)cnc21	-24	.	-6	7	9
COP(=O)(c1ccc(N(C)C)cc1)C(O)c1ccccc1 (stereo unspecified)	2	-1	10	-8	-18
Cc1ccc2nc3c(cc(S(=O)(=O)c4ccccc4)c(=N)n3Cc3ccco3)c(=O)n2c1	3	1	31	33	63*
CC1CCN(CCOCCOc2ccc(Cl)cc2Br)CC1	14	1	-4	-12	64*
COc1ccc(S(=O)(=O)N2CCC(C(=O)NCCCn3ccnc3)CC2)cc1C	1	1	-1	0	-3
